Measurements published in article PMC6175042 (Journal of nuclear medicine : official publication, Society …, 2018).

Columns and labels:
[1] = system: αvβ3 integrin-positive SK-RC-52 xenograft tumours; assay: Ex vivo biodistribution in mice with SK-RC-52 xenografts; conditions: i.v. 0.5 nmol/mouse, 1 h post injection, n=5; for Tumour uptake, SK-RC-52: mean ± SD; for Tumour-to-blood ratio, SK-RC-52 / Tumour-to-duodenum ratio / Tumour-to-heart ratio / Tumour-to-kidneys ratio / Tumour-to-liver ratio / Tumour-to-lung ratio / Tumour-to-muscle ratio / Tumour-to-pancreas ratio / Tumour-to-spleen ratio / Tumour-to-stomach ratio: SK-RC-52
How it was run: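 Female athymic BALB/c nu/nu mice (6–8 weeks) received 2x10^6 SK-RC-52 cells s.c. in the left flank. Cells were grown in RPMI 1640 with 10% FCS and 1% glutamine. The 68Ga-labelled test compound (15 MBq in 0.3 ml PBS with 0.5% BSA, pH 7.4) was injected via the tail vein into awake, heat-lamp-warmed mice. After CO2/O2 euthanasia, tissues were dissected, weighed and gamma-counted against 1% standards, giving %ID/g.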

[2] = Ex vivo biodistribution in mice with FaDu xenografts; conditions: female, BALB/c nude (BALB/c nu/nu/Foxn1nu), mouse, salivary glands, iv, 0.5 nmol/mouse
[3] = system: αvβ3 integrin-negative FaDu xenograft tumours (αvβ3 integrin expressed solely on neovasculature); assay: as above; conditions: i.v. 0.5 nmol/mouse, 1 h post injection, n=5; for Tumour uptake, FaDu: mean ± SD; for Tumour-to-blood ratio, FaDu / Tumour-to-duodenum ratio / Tumour-to-heart ratio / Tumour-to-kidneys ratio / Tumour-to-liver ratio / Tumour-to-lung ratio / Tumour-to-muscle ratio / Tumour-to-pancreas ratio / Tumour-to-spleen ratio / Tumour-to-stomach ratio: FaDu
αvβ3 integrin = conditions: cited from earlier work

SMILES	Tumour uptake, SK-RC-52 [1] [%ID/g]	Tumour-to-blood ratio, SK-RC-52 [1]	Tumour-to-duodenum ratio [1]	Tumour-to-heart ratio [1]	Tumour-to-kidneys ratio [1]	Tumour-to-liver ratio [1]	Tumour-to-lung ratio [1]	Tumour-to-muscle ratio [1]	Tumour-to-pancreas ratio [1]	Tumour-to-spleen ratio [1]	Tumour-to-stomach ratio [1]	tissue uptake at 1 h [2] [%ID/g]	Tumour uptake, FaDu [3] [%ID/g]	Tumour-to-blood ratio, FaDu [3]	Tumour-to-duodenum ratio [3]	Tumour-to-heart ratio [3]	Tumour-to-kidneys ratio [3]	Tumour-to-liver ratio [3]	Tumour-to-lung ratio [3]	Tumour-to-muscle ratio [3]	other results
C/C1=C/C(=O)N(O)CCC[C@H](NC(=O)CCC(=O)NCCCC[C@@H]2NC(=O)[C@@H](Cc3ccccc3)NC(=O)[C@H](CC(=O)O)NC(=O)CNC(=O)[C@H](CCCNC(=N)N)NC2=O)C(=O)OCC/C(C)=C\C(=O)N(O)CCC[C@H](NC(=O)CCC(=O)NCCCC[C@@H]2NC(=O)[C@@H](Cc3ccccc3)NC(=O)[C@H](CC(=O)O)NC(=O)CNC(=O)[C@H](CCCNC(=N)N)NC2=O)C(=O)OCC/C(C)=C\C(=O)N(O)CCC[C@H](NC(=O)CCC(=O)NCCCC[C@@H]2NC(=O)[C@@H](Cc3ccccc3)NC(=O)[C@H](CC(=O)O)NC(=O)CNC(=O)[C@H](CCCNC(=N)N)NC2=O)C(=O)OCC1 [^68Ga-FSC-(RGD)3, metal not drawn]	12.5±2.5	30.7±8.1	1.5±0.4	12.4±3.2	1.9±0.3	2.5±0.2	4.8±0.9	17.2±3.2	17.9±3.5	2.6±0.5	2.6±0.3	2.2 ± 0.3	1.9±0.3	3.5±0.6	0.4±0.08	2.4±0.4	0.4±0.05	0.8±0.1	0.9±0.1	3.6±0.6	Tumour-to-pancreas ratio [3]: 3.0±0.4; Tumour-to-spleen ratio [3]: 0.6±0.06; Tumour-to-stomach ratio [3]: 0.6±0.1; Tumour targeting compared to monomeric RGD peptides (αvβ3 integrin): improved tumour targeting
N=C(N)NCCC[C@@H]1NC(=O)[C@H](CCCCNC(=O)CCOCCOCCOCCOCCNC(=O)CCP(=O)(O)CN2CCN(CP(=O)(O)CCC(=O)NCCOCCOCCOCCOCCC(=O)NCCCC[C@@H]3NC(=O)[C@@H](Cc4ccccc4)NC(=O)[C@H](CC(=O)O)NC(=O)CNC(=O)[C@H](CCCNC(=N)N)NC3=O)CCN(CP(=O)(O)CCC(=O)NCCOCCOCCOCCOCCC(=O)NCCCC[C@@H]3NC(=O)[C@@H](Cc4ccccc4)NC(=O)[C@H](CC(=O)O)NC(=O)CNC(=O)[C@H](CCCNC(=N)N)NC3=O)CC2)NC(=O)[C@@H](Cc2ccccc2)NC(=O)[C@H](CC(=O)O)NC(=O)CNC1=O (single isomer, unassigned) [^68Ga-TRAP-(RGD)3, metal not drawn]	4.4±0.8	38.5±3.8	1.4±0.4	15.3±2.3	1.1±0.1	3.0±0.5	4.8±0.9	20.9±3.6	17.3±3.7	3.0±0.5	3.0±0.7	0.7 ± 0.1	1.0±0.2	5.8±0.9	0.3±0.07	4.4±1.4	0.5±0.1	0.8±0.2	1.5±0.4	4.8±1.2	Tumour-to-pancreas ratio [3]: 4.6±1.0; Tumour-to-spleen ratio [3]: 0.9±0.2; Tumour-to-stomach ratio [3]: 0.8±0.2; Tumour targeting compared to monomeric RGD peptides (αvβ3 integrin): improved tumour targeting
